In ChEMBL document CHEMBL1156172, “Substituted hydrazinecarbothioamide as potent antitubercular agents: synthesis and quantitative structure-activity relationship (QSAR)” (2010):
In brackets after ≈: the same amount, converted by molar mass.

Test system: Mycobacterium tuberculosis
Experiment: Antituberculosis activity against Mycobacterium tuberculosis H37Rv after 4 weeks by agar slant proportion method
Type: functional
Details: for MIC: Mycobacterium tuberculosis, H37Rv, 672 h
Summary of the method: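 M. tuberculosis H37Rv inoculated onto drug-containing slants at 105 bacilli per tube, then incubated 4 weeks at 37 °C (proportion method). MIC taken as the lowest concentration of compound giving no visible growth of the inoculated bacilli; reported in μg/mL.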

SMILES | MIC | -logMIC
C/C(=N\NC(=S)Nc1ccc(I)cc1)c1ccc([N+](=O)[O-])cc1 | > 12.5 µg/mL | –
C/C(=N\NC(=S)Nc1ccc(Br)cc1)c1ccc(Br)cc1 | 0.8 µg/mL (≈ 1.87 µM) | 0.097
C/C(=N\NC(=S)NNc1ccc(C)cc1)c1ccc(Br)cc1 | 1.56 µg/mL (≈ 4.13 µM) | –
C/C(=N\NC(=S)NNC(=O)c1cccnc1)c1ccc(Br)cc1 | 6.25 µg/mL (≈ 15.9 µM) | -0.796
C/C(=N\NC(=S)Nc1cccc(Cl)c1Cl)c1ccc([N+](=O)[O-])cc1 | > 12.5 µg/mL | –
C/C(=N\NC(=S)Nc1cc(C)ccn1)c1ccc(Br)cc1 | 0.4 µg/mL (≈ 1.1 µM) | 0.398
C/C(=N\NC(=S)Nc1cc(C)ccn1)c1ccc([N+](=O)[O-])cc1 | 3.12 µg/mL (≈ 9.47 µM) | -0.494
CC(=O)C1(c2ccccc2)CCN(NC(=S)N/N=C(\C)c2ccc(Br)cc2)CC1 | 0.8 µg/mL (≈ 1.69 µM) | 0.097
COc1ccc(NC(=S)N/N=C(\C)c2ccc(Br)cc2)cc1 | 0.8 µg/mL (≈ 2.11 µM) | 0.097
C/C(=N\NC(=S)Nc1cccc(Cl)c1Cl)c1ccc(Br)cc1 | 0.4 µg/mL (≈ 0.959 µM) | 0.398
COc1ccc(NNC(=S)N/N=C(\C)c2ccc(Br)cc2)cc1 | 1.56 µg/mL (≈ 3.97 µM) | -0.193
C/C(=N\NC(=S)Nc1ccncc1)c1ccc(Br)cc1 | > 12.5 µg/mL | –
C/C(=N\NC(=S)Nc1ccccc1F)c1ccc(Br)cc1 | 3.12 µg/mL (≈ 8.52 µM) | –
C/C(=N\NC(=S)Nc1cccc(C)c1)c1ccc([N+](=O)[O-])cc1 | > 12.5 µg/mL | –
C/C(=N\NC(=S)NN)c1ccc(Br)cc1 | > 12.5 µg/mL | –
C/C(=N\NC(=S)Nc1ccccc1[N+](=O)[O-])c1ccc(Br)cc1 | 0.4 µg/mL (≈ 1.02 µM) | 0.398
C/C(=N\NC(=S)Nc1ccncc1C)c1ccc(Br)cc1 | > 12.5 µg/mL | –
C/C(=N\NC(=S)Nc1ccc(I)cc1)c1ccc(Br)cc1 | 0.8 µg/mL (≈ 1.69 µM) | 0.097
C/C(=N\NC(=S)NN1CCN(c2ccccc2Cl)CC1)c1ccc(Br)cc1 | 3.12 µg/mL (≈ 6.68 µM) | –
C/C(=N\NC(=S)Nc1ccc(Br)cc1)c1ccc([N+](=O)[O-])cc1 | 6.25 µg/mL (≈ 15.9 µM) | -0.796
C/C(=N\NC(=S)Nc1ccccc1F)c1ccc([N+](=O)[O-])cc1 | > 12.5 µg/mL | –
COc1ccc(NC(=S)N/N=C(\C)c2ccc([N+](=O)[O-])cc2)cc1 | > 12.5 µg/mL | –
CC[C@@H](CO)NCCN[C@@H](CC)CO [ETHAMBUTOL] | 0.1 µg/mL (≈ 0.489 µM) | –
NNC(=O)c1ccncc1 [ISONIAZID] | 0.02 µg/mL (≈ 0.146 µM) | –
